# What was measured:
# [1] = Antiischemic activity in forebrain neurons assessed as necrotic and delayed apoptotic neuronal population at 100 uM after 20 mins; assay type: functional, Homo sapiens, Neuron
# Procedure, shortened: (§1)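 Isolated forebrain neurons at 1×10^6 cells/100 µl pretreated with compound (100 µM) 20 min at 37 °C, then exposed to equal volume of H2O2 (300 µM) 1 h at 37 °C; untreated cells held 1 h 20 min. Cells washed twice in cold PBS, stained FITC-Annexin V/propidium iodide 15 min at room temperature in dark. 10,000 cells read by flow cytometry (ex 488 nm; em 530, 670 nm); quadrant percentages.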
# [2] = Antiischemic activity in forebrain neurons assessed as viable cells at 100 uM after 20 mins; assay type: functional; settings: Homo sapiens, Neuron, read-out: Activity; procedure, shortened: as §1
# [3] = Antiischemic activity in forebrain neurons assessed as necrotic neuronal population at 100 uM after 20 mins; assay type: functional, Homo sapiens, Neuron; procedure, shortened: as §1
# [4] = Antiischemic activity in forebrain neurons assessed as apoptotic neuronal population at 100 uM after 20 mins; assay type: functional, Homo sapiens, Neuron; procedure, shortened: as §1
smiles,measurement,setting,value
C[C@@H]1NCc2ccccc2NC1=O,Activity,[1],4.8%
same,viability at 100 µM,[2],60.4%
same,Activity,[3],5.35%
same,Activity,[4],29.47%
COC(=O)C[C@@H]1NCc2ccccc2NC1=O,Activity,[1],4.28%
same,viability at 100 µM,[2],65.2%
same,Activity,[3],4.73%
same,Activity,[4],25.75%
O=C1Nc2ccccc2CN[C@H]1Cc1ccc(OCc2ccccc2)cc1,Activity,[1],4.83%
same,viability at 100 µM,[2],66.5%
same,Activity,[3],4.99%
same,Activity,[4],23.63%
CSCC[C@@H]1NCc2ccccc2NC1=O,Activity,[1],3.5%
same,viability at 100 µM,[2],82.7%
same,Activity,[3],4.73%
same,Activity,[4],9.08%
O=C1Nc2ccccc2CN[C@H]1Cc1ccccc1,Activity,[1],1.21%
same,viability at 100 µM,[2],70.1%
same,Activity,[3],2.07%
same,Activity,[4],25.58%
O=C1Nc2ccccc2CN[C@@H]1Cc1c[nH]c2ccccc12,Activity,[1],3.47%
same,viability at 100 µM,[2],75%
same,Activity,[3],0.5%
same,Activity,[4],21.06%
CSCC[C@H]1NCc2ccccc2NC1=O,Activity,[1],3.98%
same,viability at 100 µM,[2],77.8%
same,Activity,[3],0.52%
same,Activity,[4],16.96%
O=C1Nc2ccccc2CN2C[C@@H](O)C[C@@H]12,Activity,[1],3.08%
same,viability at 100 µM,[2],87.5%
same,Activity,[3],5.68%
same,Activity,[4],3.79%
O=C1Nc2ccccc2CN2CCC[C@@H]12,Activity,[1],5.04%
same,viability at 100 µM,[2],66.2%
same,Activity,[3],5.51%
same,Activity,[4],23.27%
C[C@H]1NCc2ccccc2NC1=O,Activity,[1],3.2%
same,viability at 100 µM,[2],69%
same,Activity,[3],0.98%
same,Activity,[4],26.85%
O=C1Nc2ccccc2CN[C@H]1Cc1c[nH]c2ccccc12,Activity,[1],3.55%
same,viability at 100 µM,[2],61.3%
same,Activity,[3],4.33%
same,Activity,[4],30.86%
O=C1Nc2ccccc2CN2C(=O)CC[C@@H]12,Activity,[1],3.75%
same,viability at 100 µM,[2],66.1%
same,Activity,[3],5.56%
same,Activity,[4],24.62%
O=C1Nc2ccccc2CN[C@@H]1Cc1ccccc1,Activity,[1],0.68%
same,viability at 100 µM,[2],79%
same,Activity,[3],0.68%
same,Activity,[4],17.26%
O=C1Nc2ccccc2CN2CCC[C@H]12,Activity,[1],3.1%
same,viability at 100 µM,[2],84.5%
same,Activity,[3],0.64%
same,Activity,[4],11.72%
O=C1Nc2ccccc2CN[C@H]1CSCc1ccccc1,Activity,[1],4.58%
same,viability at 100 µM,[2],64.4%
same,Activity,[3],5.05%
same,Activity,[4],26.01%
NC(=O)CC[C@@H]1NCc2ccccc2NC1=O,Activity,[1],3.12%
same,viability at 100 µM,[2],67.2%
same,Activity,[3],4.75%
same,Activity,[4],24.93%

# Source: ChEMBL document CHEMBL1139068, “Amino acid-based enantiomerically pure 3-substituted 1,4-benzodiazepin-2-ones: a new class of anti-ischemic agents” (2007)
